From ChEMBL document CHEMBL1134363 (J Med Chem, 2001)

Tests used:
[1] = target: T1, Adrenergic receptor alpha-2 (Rattus norvegicus, UniProt P22086+P19328+P22909); test: In vitro binding affinity against alpha-2 adrenergic receptor of rat in presence of [3H]-RX 821002 radioligand; type: protein assay
T1 sequence (P22086 whole entry): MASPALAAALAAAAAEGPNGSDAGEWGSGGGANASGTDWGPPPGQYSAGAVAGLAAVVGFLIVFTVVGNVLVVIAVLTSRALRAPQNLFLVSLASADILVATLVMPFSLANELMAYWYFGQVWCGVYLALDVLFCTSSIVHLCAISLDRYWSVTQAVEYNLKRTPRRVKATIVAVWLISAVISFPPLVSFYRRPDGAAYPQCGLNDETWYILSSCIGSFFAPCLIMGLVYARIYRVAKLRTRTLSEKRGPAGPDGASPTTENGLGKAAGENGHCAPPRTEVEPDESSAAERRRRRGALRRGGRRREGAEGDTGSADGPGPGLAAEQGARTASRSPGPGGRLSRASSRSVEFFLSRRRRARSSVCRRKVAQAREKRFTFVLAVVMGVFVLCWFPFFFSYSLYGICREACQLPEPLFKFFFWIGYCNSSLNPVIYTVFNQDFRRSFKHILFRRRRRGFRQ
T1 sequence (P19328 whole entry): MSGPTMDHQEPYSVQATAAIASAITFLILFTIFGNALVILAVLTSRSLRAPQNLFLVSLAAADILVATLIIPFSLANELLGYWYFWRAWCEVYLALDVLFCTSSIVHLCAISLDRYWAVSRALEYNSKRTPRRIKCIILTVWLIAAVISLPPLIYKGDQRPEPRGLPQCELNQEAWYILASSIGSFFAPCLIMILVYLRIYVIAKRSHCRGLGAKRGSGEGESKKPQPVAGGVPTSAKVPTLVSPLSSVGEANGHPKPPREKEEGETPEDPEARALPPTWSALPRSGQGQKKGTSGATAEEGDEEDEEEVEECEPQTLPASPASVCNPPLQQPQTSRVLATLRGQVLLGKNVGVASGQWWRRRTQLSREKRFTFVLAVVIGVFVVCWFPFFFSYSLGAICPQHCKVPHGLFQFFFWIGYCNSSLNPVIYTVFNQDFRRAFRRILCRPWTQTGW
T1 sequence (P22909 whole entry): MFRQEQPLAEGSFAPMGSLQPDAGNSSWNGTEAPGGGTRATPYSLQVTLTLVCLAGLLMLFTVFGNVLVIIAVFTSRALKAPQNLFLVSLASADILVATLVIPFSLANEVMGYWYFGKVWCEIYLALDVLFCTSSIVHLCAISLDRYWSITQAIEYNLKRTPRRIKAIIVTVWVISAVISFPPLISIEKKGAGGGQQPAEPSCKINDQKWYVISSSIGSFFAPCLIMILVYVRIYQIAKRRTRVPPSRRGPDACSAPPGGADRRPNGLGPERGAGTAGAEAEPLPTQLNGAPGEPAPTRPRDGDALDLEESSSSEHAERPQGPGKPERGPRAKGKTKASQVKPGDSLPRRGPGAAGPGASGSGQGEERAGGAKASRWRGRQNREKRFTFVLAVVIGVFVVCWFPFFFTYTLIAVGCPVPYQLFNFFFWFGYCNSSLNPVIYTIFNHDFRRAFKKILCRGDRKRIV

[2] = target: Norepinephrine transporter (Rattus norvegicus, UniProt Q9WTR4); test: In vitro binding affinity was determined against NA (noradrenaline) reuptake site of rat in presence of [3H]nisoxetine radioligand
[3] = target: T2, Alpha-2A adrenergic receptor (Homo sapiens) (UniProt P08913); test: Antagonistic activity as [35S]GTP gamma-S binding at alpha-2a adrenergic receptor expressed in CHO cells; type: functional, cell-based
T2 sequence (whole entry): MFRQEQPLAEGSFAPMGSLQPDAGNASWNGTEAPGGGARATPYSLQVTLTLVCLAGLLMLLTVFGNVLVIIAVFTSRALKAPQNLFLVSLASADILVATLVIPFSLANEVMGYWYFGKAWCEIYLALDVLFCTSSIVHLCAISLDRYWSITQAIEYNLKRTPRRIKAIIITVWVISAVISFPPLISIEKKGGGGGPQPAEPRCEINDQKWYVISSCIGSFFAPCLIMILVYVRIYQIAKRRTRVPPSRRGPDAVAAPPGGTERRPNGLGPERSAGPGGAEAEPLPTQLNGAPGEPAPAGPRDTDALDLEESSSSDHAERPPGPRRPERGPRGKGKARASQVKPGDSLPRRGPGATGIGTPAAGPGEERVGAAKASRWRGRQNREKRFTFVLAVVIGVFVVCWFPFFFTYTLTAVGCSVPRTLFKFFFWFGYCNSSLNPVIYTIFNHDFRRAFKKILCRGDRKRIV
Summary of the method: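 Membranes (40 μg/mL) from CHO cells stably expressing human α2A receptor, preincubated 30 min at room temperature with drug in 20 mM HEPES pH 7.4, 100 mM NaCl, 3 μM GDP, 3 mM MgCl2; 0.2 nM [35S]GTPγS added, 60 min room temperature, NA 10 μM as agonist. Nonspecific: 10 μM GTPγS. Filtration, scintillation counting; pKB from IC50 corrected for agonist concentration/EC50.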

[4] = target: T3, Alpha-2A adrenergic receptor (Homo sapiens, UniProt P08913); test: Binding affinity for human alpha-2 adrenergic receptor expressed in CHO cell; type: cell-based
T3 sequence (P08913 whole entry): T2 sequence (whole entry)

[5] = target: Sodium-dependent serotonin transporter (Rattus norvegicus, UniProt P31652); test: In vitro binding affinity was determined against serotonin reuptake site of rat in presence of [3H]paroxetine radioligand
[6] = target: T4, Adrenergic receptor alpha-1 (Rattus norvegicus, UniProt P15823+P23944+P43140); test: In vitro binding affinity against alpha-1 adrenergic receptor of rat in presence of [3H]-prazosin radioligand; type: protein assay
T4 sequence (P15823 whole entry): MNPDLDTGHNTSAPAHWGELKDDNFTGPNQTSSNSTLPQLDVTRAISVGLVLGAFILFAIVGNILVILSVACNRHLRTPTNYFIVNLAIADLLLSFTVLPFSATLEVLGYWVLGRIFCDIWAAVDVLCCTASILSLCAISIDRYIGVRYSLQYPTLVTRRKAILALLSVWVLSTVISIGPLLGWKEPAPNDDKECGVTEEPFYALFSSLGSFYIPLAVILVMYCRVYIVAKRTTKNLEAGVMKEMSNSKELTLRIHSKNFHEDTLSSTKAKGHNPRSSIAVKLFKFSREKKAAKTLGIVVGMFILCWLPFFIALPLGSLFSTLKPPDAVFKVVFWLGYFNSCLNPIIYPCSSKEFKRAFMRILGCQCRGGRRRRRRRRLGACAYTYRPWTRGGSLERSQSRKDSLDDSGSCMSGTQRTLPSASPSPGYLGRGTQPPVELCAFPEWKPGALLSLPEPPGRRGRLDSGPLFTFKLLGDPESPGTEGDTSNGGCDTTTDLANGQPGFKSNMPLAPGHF
T4 sequence (P23944 whole entry): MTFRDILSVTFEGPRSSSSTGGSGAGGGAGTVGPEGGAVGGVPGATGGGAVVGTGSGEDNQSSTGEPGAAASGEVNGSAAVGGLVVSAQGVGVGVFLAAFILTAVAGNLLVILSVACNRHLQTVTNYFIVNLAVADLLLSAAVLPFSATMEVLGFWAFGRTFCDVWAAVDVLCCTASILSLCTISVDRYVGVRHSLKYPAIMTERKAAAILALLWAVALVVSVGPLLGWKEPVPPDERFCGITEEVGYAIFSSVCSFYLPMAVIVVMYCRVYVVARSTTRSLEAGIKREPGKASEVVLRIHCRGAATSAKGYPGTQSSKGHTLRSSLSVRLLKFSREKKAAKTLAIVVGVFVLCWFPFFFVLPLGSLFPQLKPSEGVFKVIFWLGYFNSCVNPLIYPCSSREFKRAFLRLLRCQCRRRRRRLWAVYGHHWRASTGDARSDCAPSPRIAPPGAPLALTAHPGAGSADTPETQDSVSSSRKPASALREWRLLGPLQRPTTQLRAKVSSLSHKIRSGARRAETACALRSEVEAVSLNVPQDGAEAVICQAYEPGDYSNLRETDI
T4 sequence (P43140 whole entry): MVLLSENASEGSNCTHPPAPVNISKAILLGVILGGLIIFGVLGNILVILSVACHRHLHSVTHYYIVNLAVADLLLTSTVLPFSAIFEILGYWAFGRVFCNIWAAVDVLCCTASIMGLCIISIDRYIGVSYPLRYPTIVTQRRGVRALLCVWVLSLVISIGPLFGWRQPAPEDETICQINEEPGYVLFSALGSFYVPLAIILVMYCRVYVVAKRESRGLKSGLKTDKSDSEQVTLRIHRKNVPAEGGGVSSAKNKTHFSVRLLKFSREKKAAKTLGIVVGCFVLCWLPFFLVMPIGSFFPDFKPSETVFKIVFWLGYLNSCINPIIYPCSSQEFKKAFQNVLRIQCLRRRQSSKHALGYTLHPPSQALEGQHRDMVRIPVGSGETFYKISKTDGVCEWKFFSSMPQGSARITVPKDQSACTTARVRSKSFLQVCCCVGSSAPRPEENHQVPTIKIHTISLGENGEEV

Norepinephrine transporter, sequence (Q9WTR4 whole entry): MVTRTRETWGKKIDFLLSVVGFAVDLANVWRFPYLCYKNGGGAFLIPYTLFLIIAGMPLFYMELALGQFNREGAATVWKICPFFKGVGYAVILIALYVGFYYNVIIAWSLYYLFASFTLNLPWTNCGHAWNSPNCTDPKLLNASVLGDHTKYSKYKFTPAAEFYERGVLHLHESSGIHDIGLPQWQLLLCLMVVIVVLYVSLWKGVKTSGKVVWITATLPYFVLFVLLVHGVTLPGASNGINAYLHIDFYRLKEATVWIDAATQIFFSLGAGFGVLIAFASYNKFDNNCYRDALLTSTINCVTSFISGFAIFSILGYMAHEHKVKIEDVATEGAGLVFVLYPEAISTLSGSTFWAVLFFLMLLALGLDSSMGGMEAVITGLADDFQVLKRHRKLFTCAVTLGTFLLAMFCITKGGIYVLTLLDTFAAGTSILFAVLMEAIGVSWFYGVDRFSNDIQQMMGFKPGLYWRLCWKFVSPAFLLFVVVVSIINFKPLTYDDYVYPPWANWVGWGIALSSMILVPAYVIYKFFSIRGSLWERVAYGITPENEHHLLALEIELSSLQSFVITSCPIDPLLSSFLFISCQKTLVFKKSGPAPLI
Sodium-dependent serotonin transporter, sequence (P31652 whole entry): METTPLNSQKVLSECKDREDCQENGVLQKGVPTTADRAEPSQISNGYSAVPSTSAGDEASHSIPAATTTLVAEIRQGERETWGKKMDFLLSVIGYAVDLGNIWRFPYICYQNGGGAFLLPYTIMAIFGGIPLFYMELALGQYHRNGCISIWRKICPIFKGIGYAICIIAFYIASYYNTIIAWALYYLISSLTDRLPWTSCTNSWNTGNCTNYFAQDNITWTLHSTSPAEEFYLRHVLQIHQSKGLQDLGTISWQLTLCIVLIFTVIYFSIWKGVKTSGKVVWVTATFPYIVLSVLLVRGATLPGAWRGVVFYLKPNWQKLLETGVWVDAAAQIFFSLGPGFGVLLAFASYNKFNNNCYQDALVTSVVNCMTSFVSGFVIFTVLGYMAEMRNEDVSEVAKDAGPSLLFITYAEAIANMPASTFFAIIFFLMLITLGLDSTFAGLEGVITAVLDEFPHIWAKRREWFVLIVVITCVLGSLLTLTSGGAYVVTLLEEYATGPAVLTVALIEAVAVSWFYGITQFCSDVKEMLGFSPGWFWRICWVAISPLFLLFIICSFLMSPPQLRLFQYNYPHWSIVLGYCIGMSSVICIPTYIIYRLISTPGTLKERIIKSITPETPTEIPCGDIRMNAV

Structure (SMILES) | Log Ki [1] | Ki [2] [µM] | pKB [3] | Ki [4] [µM] | Ki [5] [µM] | Log Ki [6]
Fc1cccc2c1C=C(CC1CN=CN1)CC2 (centres undefined) | -7.4 | 0.126 | 6.8 | 0.0398 | 0.0794 | -6.3
CCC1(c2c[nH]cn2)Cc2ccccc2C1 [ATIPAMEZOLE] |  |  | 8.9 |  |  | -5.7
CN[C@H](CC(C)C)C(=O)N[C@H]1C(=O)N[C@@H](CC(N)=O)C(=O)N[C@H]2C(=O)N[C@H]3C(=O)N[C@H](C(=O)N[C@H](C(=O)O)c4cc(O)cc(O)c4-c4cc3ccc4O)[C@H](O)c3ccc(c(Cl)c3)Oc3cc2cc(c3O[C@@H]2O[C@H](CO)[C@@H](O)[C@H](O)[C@H]2O[C@H]2C[C@](C)(N)[C@H](O)[C@H](C)O2)Oc2ccc(cc2Cl)[C@H]1O [VANCOMYCIN] | -6.9 | 0.0158 | 6.7 |  | 0.0501 | -6
C1=NC[C@]2(CC[C@@H]3Cc4ccccc4C[C@H]3C2)N1 (relative stereo) | -8 | 0.2 | 8.2 | 0.00126 | 0.0158 | -6.1
Fc1ccc2c(c1)C=C(CC1CN=CN1)CC2 (centres undefined) | -6.7 | 0.0501 | 6.7 | 0.158 | 0.00158 | -6.6
Clc1cccc2c1C=C(CC1CN=CN1)CC2 (centres undefined) | -7.6 | 0.0501 | 7.6 | 0.0316 | 0.02 | -6.4
CCC1(c2cnc[nH]2)Cc2ccccc2C1 [ATIPAMEZOLE] |  | > 10 |  | 0.00316 | > 3.16 | 
C1=NCC(Cc2cc3ccccc3o2)N1 (centres undefined) | -7.9 | 0.0631 | 6.9 | 0.02 | 1 | -5.6
C1=NCC(CC2Cc3ccccc3C2)N1 (centres undefined) | -8.7 | 0.0398 | 8.1 | 0.00398 | 0.0631 | -6.3
C1=NC[C@H](C[C@]23CCc4ccccc4C2C3)N1 (some centres undefined) | -7.3 | 0.794 | 6.8 | 0.0631 | 0.0501 | -5.9
C1=NC[C@@H](C2C[C@@]23CCc2ccccc2C3)N1 (some centres undefined) | -8.2 | 0.1 | 8.2 | 0.00316 | 0.002 | -6.3
C1=NCC(CC2=Cc3ccccc3CC2)N1 (centres undefined) | -7 | 0.0501 | 6.6 | 0.1 | 0.0398 | -6.4
C[C@@]1(C[C@@H]2CN=CN2)CCc2ccccc2C1 | -7.1 | 0.2 |  |  | 0.01 | -6
CNCCC(Oc1ccc(C(F)(F)F)cc1)c1ccccc1 (centres undefined) |  |  | 7.4 |  |  | 
Clc1cccc2ccc(CC3CN=CN3)cc12 (centres undefined) | -7.5 | 0.02 | 7.5 | 0.0251 | 0.0316 | -6.4
Clc1cccc2c1CC(CC1CN=CN1)CC2 (centres undefined) | -8.8 | 0.1 |  |  | 0.00501 | -6.5
